Values joined by “and” are separate entries in the source; they are usually repeats but may differ in a detail not shown here. Identical values can stand only once.
Legend:
Canis familiaris [1] = species: Canis familiaris; assay: In vitro electrophysiological evaluation in canine cardiac Purkinje fibres reported as % change for action potential duration at 10 uM at 0.1-100 uM concentration range; format: functional, Canis lupus familiaris, Purkinje fiber
Procedure, shortened: (§1)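 Canine cardiac Purkinje fibres, intracellular microelectrode recording, paced at a basic cycle length of 1 s. APD95 and Vmax read simultaneously. Compound: 10 mM stock in deionized water, diluted into Tyrode's solution, tested over the stated concentration range. Each fibre used once as its own control. Result is % change from control, given at 10 µM or as the maximum with its concentration. M = <10% decrease or an increase in Vmax.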

Canis familiaris [2] = species: Canis familiaris; assay: In vitro electrophysiological evaluation in canine cardiac Purkinje fibres reported as maximum percent change Vmax concentration range of 0.1-100 uM; Minimal (<10% decrease or increase in Vmax).; format: functional; settings: Canis lupus familiaris; Purkinje fiber; procedure, shortened: as §1
Canis familiaris [3] = species: Canis familiaris; assay: In vitro electrophysiological evaluation in canine cardiac Purkinje fibres reported as % change for action potential duration at a concentration of 10 uM; format: functional, Canis lupus familiaris, Purkinje fiber; procedure, shortened: as §1
Canis familiaris [4] = species: Canis familiaris; assay: In vitro electrophysiological evaluation in canine cardiac ventricular muscle reported as maximum % change for functional refractory period (FRP); concentration at which it occurred is 10 uM.; set-up: species or system Canis lupus familiaris, Muscle tissue
Procedure, shortened: (§2)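 Canine right ventricle and papillary muscle strips in oxygenated Tyrode's solution, fitted with stimulating and recording electrodes. The extra-stimulus conduction-interval method was adapted for in vitro use. FRP and CT were read from a conduction-interval curve before and after various compound concentrations, and expressed as percent change from control. Compounds were taken from 10 mM deionized-water stock into Tyrode's. Each strip was used once as its own control.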

Canis familiaris [5] = species: Canis familiaris; assay: In vitro electrophysiological evaluation in canine cardiac ventricular muscle reported as maximum % change for conduction time(CT); Minimal (<10% decrease or increase in […]).; format: functional, Canis lupus familiaris, Muscle tissue; procedure, shortened: as §2
Canis familiaris [6] = species: Canis familiaris; assay: In vitro electrophysiological evaluation in canine cardiac ventricular muscle reported as % change for conduction time(CT) at 10 uM; Minimal (<10% decrease or increase in Vmax).; format: functional, Canis lupus familiaris, Muscle tissue; procedure, shortened: as §2
Canis familiaris [7] = species: Canis familiaris; assay: In vitro electrophysiological evaluation in canine cardiac ventricular muscle reported as % change for the functional refractory period (FRP) at 10 uM; set-up: species or system Canis lupus familiaris, Muscle tissue; procedure, shortened: as §2
Canis familiaris [8] = species: Canis familiaris; assay: In vitro electrophysiological activity in canine cardiac occurred is 100 uM.; format: functional, Canis lupus familiaris, Heart
Canis familiaris [9] = species: Canis familiaris; assay: In vitro electrophysiological evaluation in canine cardiac Purkinje fibres reported as percent change Vmax at 10 uM at concentration range of 0.1-100 uM; Minimal (<10% decrease or increase in Vmax).; format: functional, organism-based; settings: Canis lupus familiaris, Purkinje fiber; procedure, shortened: as §1
Canis familiaris [10] = assay: Left ventricular refractory period was determined by intraduodenal administration of two dosages(high dose) of 30 mg/kg of compound in anesthetized dogs. Value was reported for experiment 1; format: functional, Canis lupus familiaris, Cardiac ventricle
Procedure, shortened: (§3)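 Anesthetized dogs, usually given two intraduodenal doses, with the second dose cumulative (low/high). Left ventricular FRP and CT were determined at 15, 30 and 45 min after dosing. HR and BP were measured during nonpacing intervals. Values are % change from control at low/high dose, for individual animals. The vehicle-stability set used 5% dextrose in water/tragacanth (n = 8).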

Canis familiaris [11] = assay: Heart rate was determined by intraduodenal administration of two dosages of 10 mg/kg (low dose) of compound in anesthetized dogs. Value was reported for experiment 2; format: functional, Canis lupus familiaris
Procedure, shortened: (§4)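 Anesthetized dogs given the compound intraduodenally, generally as two doses with the second a cumulative total (low/high). FRP and CT measured at 15, 30 and 45 min after dosing. HR and BP taken during nonpacing intervals. Values are percent change from control per animal. Activity criterion is FRP or CT prolonged ≥12%. Vehicle: 5% dextrose in water/tragacanth.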

Canis familiaris [12] = assay: Heart rate was determined by intraduodenal administration of two dosages of 30 mg/kg (high dose) of compound in anesthetized dogs. Value was reported for experiment 2; format: functional, Canis lupus familiaris; procedure, shortened: as §4
Canis familiaris [13] = species: Canis familiaris; assay: In vitro electrophysiological evaluation in canine cardiac Purkinje fibres reported as % change for action potential duration at 10 uM at 0.1-30 uM concentration range; format: functional, Canis lupus familiaris, Purkinje fiber; procedure, shortened: as §1
Canis familiaris [14] = species: Canis familiaris; assay: In vitro electrophysiological evaluation in canine cardiac occurred is 30 uM.; format: functional; settings: Canis lupus familiaris; Heart
Canis familiaris [15] = species: Canis familiaris; assay: (§5) In vitro electrophysiological evaluation in canine cardiac occurred is 100 uM.; format: functional; settings: Canis lupus familiaris; Heart
Canis familiaris [16] = assay: Mean arterial blood pressure was determined by intraduodenal administration of two dosages of 30 mg/kg (high dose)of compound in anesthetized dogs. Value was reported for experiment 1; format: functional, Canis lupus familiaris; procedure, shortened: as §3
Canis familiaris [17] = species: Canis familiaris; assay: as §5; format: functional; settings: Canis lupus familiaris; Heart
Canis familiaris [18] = assay: Left ventricular refractory period was determined by intraduodenal administration of two dosages of 10 mg/kg (low dose) of compound in anesthetized dogs. Value was reported for experiment 1; format: functional, Canis lupus familiaris, Cardiac ventricle; procedure, shortened: as §3
Canis familiaris [19] = assay: Left ventricular refractory period was determined by intraduodenal administration of two dosages of 30 mg/kg (high dose)of compound in anesthetized dogs. Value was reported for experiment 2; format: functional, Canis lupus familiaris, Cardiac ventricle; procedure, shortened: as §3
Canis familiaris [20] = species: Canis familiaris; assay: In vitro electrophysiological evaluation in canine cardiac Purkinje fibres reported as % change for action potential duration at 10 uM at 5-50 uM concentration range; format: functional, Canis lupus familiaris, Purkinje fiber
Procedure, shortened: (§6)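 Canine cardiac Purkinje fibers, intracellular recording, paced at a basic cycle length of 1 s. APD95 and Vmax are recorded together across cumulative concentrations. Compound is a 10 mM aqueous stock diluted into Tyrode's solution. Each fiber is used once as its own control. Readouts are percent change from control at 10 μM, and the maximum change with the concentration where it occurred.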

Canis familiaris [21] = assay: Conduction time was determined by intraduodenal administration of two dosages of 30 mg/kg (high dose)of compound in anesthetized dogs. Value was reported for experiment 1; format: functional, Canis lupus familiaris; procedure, shortened: as §4
Canis familiaris [22] = assay: Heart rate was determined by intraduodenal administration of two dosages of 30 mg/kg (high dose)of compound in anesthetized dogs. Value was reported for experiment 1; format: functional, Canis lupus familiaris; procedure, shortened: as §4
Canis familiaris [23] = assay: Conduction time was determined by intraduodenal administration of two dosages of 10 mg/kg (low dose) of compound in anesthetized dogs. Value was reported for experiment 1; format: functional, Canis lupus familiaris; procedure, shortened: as §4
Canis familiaris [24] = species: Canis familiaris; assay: In vitro electrophysiological evaluation in canine cardiac Purkinje fibres reported as percent change Vmax at 10 uM at concentration range of 0.1-100 uM; format: functional; settings: Canis lupus familiaris, Purkinje fiber; procedure, shortened: as §6
Canis familiaris [25] = species: Canis familiaris; assay: In vitro electrophysiological evaluation in canine cardiac Purkinje fibres reported as percent change Vmax at 10 uM at concentration range of 0.1-30 uM; format: functional; settings: Canis lupus familiaris, Purkinje fiber; procedure, shortened: as §1
Canis familiaris [26] = assay: Left ventricular refractory period was determined by intraduodenal administration of two dosages of 10 mg/kg (low dose) of compound in anesthetized dogs. Value was reported for experiment 2; format: functional, Canis lupus familiaris, Cardiac ventricle; procedure, shortened: as §3
Canis familiaris [27] = assay: Conduction time was determined by intraduodenal administration of two dosages of 30 mg/kg (high dose) of compound in anesthetized dogs. Value was reported for experiment 2; format: functional, Canis lupus familiaris; procedure, shortened: as §4
Canis familiaris [28] = species: Canis familiaris; assay: In vitro electrophysiological evaluation in canine cardiac ventricular muscle reported as % change for conduction time(CT) at 10 uM at 0.1-100 uM concentration range; format: functional, Canis lupus familiaris, Muscle tissue
Procedure, shortened: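 Canine right ventricular/papillary muscle strips in oxygenated Tyrode's, extracellular extra-stimulus conduction-interval method. FRP and CT are read from conduction-interval curves before and during rising concentrations. Compound is a 10 mM aqueous stock diluted into Tyrode's. Each strip is used once as its own control. Readouts are percent change from control at 10 μM, plus the maximum change with its concentration.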

Canis familiaris [29] = species: Canis familiaris; assay: In vitro electrophysiological evaluation in canine cardiac Purkinje fibres reported as percent change Vmax at 10 uM at concentration range of 5-50 uM; format: functional; settings: Canis lupus familiaris, Purkinje fiber; procedure, shortened: as §6
Canis familiaris [30] = species: Canis familiaris; assay: In vitro electrophysiological evaluation in canine cardiac ventricular muscle reported as maximum % change for functional refractory period (FRP) at 0.1-100 uM concentration range; concentration at which it occurred is 10 uM.; set-up: species or system Canis lupus familiaris, Muscle tissue; procedure, shortened: as §2
Canis familiaris [31] = assay: Heart rate was determined by intraduodenal administration of two dosages of 10 mg/kg (low dose) of compound in anesthetized dogs. Value was reported for experiment 1; format: functional, Canis lupus familiaris; procedure, shortened: as §4
Canis familiaris [32] = species: Canis familiaris; assay: In vitro electrophysiological activity in canine cardiac occurred is 30 uM.; format: functional, Canis lupus familiaris, Heart
Canis familiaris [33] = assay: Conduction time was determined by intraduodenal administration of two dosages of 10 mg/kg (low dose) of compound in anesthetized dogs. Value was reported for experiment 2; format: functional, Canis lupus familiaris
Procedure, shortened: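 Anesthetized dogs; compound given intraduodenally, generally as two doses, the second a cumulative (high) dose. LV functional refractory period and conduction time measured 15, 30 and 45 min after dosing; heart rate and blood pressure measured during nonpacing intervals. Values are % change from control, given per individual animal. Active if FRP or CT prolonged by ≥12%.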

Canis familiaris [34] = species: Canis familiaris; assay: In vitro electrophysiological evaluation in canine cardiac ventricular muscle reported as % change for the functional refractory period (FRP) at 10 uM at concentration range of 0.1-100 uM; set-up: species or system Canis lupus familiaris, Muscle tissue; procedure, shortened: as §2
Canis familiaris [35] = assay: Mean arterial blood pressure was determined by intraduodenal administration of two dosages of 10 mg/kg (low dose) of compound in anesthetized dogs. Value was reported for experiment 1; format: functional, Canis lupus familiaris; procedure, shortened: as §3
Canis familiaris [36] = assay: Mean arterial blood pressure was determined by intraduodenal administration of two dosages of 10 mg/kg (low dose) of compound in anesthetized dogs. Value was reported for experiment 2; format: functional, Canis lupus familiaris; procedure, shortened: as §3
Canis familiaris [37] = species: Canis familiaris; assay: In vitro electrophysiological evaluation in canine cardiac ventricular muscle reported as maximum % change for functional refractory period (FRP) at 0.1-100 uM concentration range; concentration at which it occurred is 100 uM.; set-up: species or system Canis lupus familiaris, Muscle tissue; procedure, shortened: as §2
Canis familiaris [38] = assay: Mean arterial blood pressure was determined by intraduodenal administration of two dosages of 30 mg/kg(high dose) of compound in anesthetized dogs. Value was reported for experiment 2; format: functional, Canis lupus familiaris; procedure, shortened: as §3
Canis familiaris [39] = species: Canis familiaris; assay: In vitro electrophysiological activity in canine cardiac occurred is 50 uM.; format: functional, Canis lupus familiaris, Heart

Cl.O=C1C2CCN(CC2)C1CCCc1ccccc1 (stereo unspecified)
APD95 (Canis familiaris [1]): 1% | Vmax (Canis familiaris [2]): < 10% | APD95 (Canis familiaris [3]): -6% | FRP (Canis familiaris [4]): 5% | CT (Canis familiaris [5]): <10% | CT (Canis familiaris [6]): <10% | FRP (Canis familiaris [7]): 5% | APD95 (Canis familiaris [8]): -38% and -35% | Vmax (Canis familiaris [9]): < 10%

C=C[C@H]1CN2CC[C@H]1C[C@@H]2[C@@H](O)c1ccnc2ccc(OC)cc12 [QUINIDINE]
LV FRP (Canis familiaris [10]): 20% | HR (Canis familiaris [11]): -18% | HR (Canis familiaris [12]): -39% | APD95 (Canis familiaris [13]): -21% | Vmax (Canis familiaris [14]): -19% | Vmax (Canis familiaris [15]): -53% | Mean blood pressure (Canis familiaris [16]): -4% | Vmax (Canis familiaris [17]): -40% | LV FRP (Canis familiaris [18]): 13% | LV FRP (Canis familiaris [19]): 28% | APD95 (Canis familiaris [20]): -9% | CT (Canis familiaris [21]): 51% | HR (Canis familiaris [22]): -42% | CT (Canis familiaris [23]): 7% | APD95 (Canis familiaris [3]): -9% | Vmax (Canis familiaris [24]): -10% | Vmax (Canis familiaris [25]): < 10% | LV FRP (Canis familiaris [26]): 16% | CT (Canis familiaris [27]): 38% | CT (Canis familiaris [28]): 17% and 11% and <10% | Vmax (Canis familiaris [29]): -11% | FRP (Canis familiaris [30]): 22% | HR (Canis familiaris [31]): -22% | APD95 (Canis familiaris [32]): -39% | CT (Canis familiaris [33]): 10% | FRP (Canis familiaris [34]): 21% [middle of 4 runs] | Mean blood pressure (Canis familiaris [35]): 2% | Mean blood pressure (Canis familiaris [36]): -7% | FRP (Canis familiaris [37]): 27% and 24% and 46% | Mean blood pressure (Canis familiaris [38]): 15% | APD95 (Canis familiaris [39]): -19% | APD95 (Canis familiaris [8]): -24%
